# Measurements from ChEMBL document CHEMBL3259614, “Design, synthesis, and structure-activity relationship studies of novel fused heterocycles-linked triazoles with good activity and water solubility” (J Med Chem, 2014).
# pIC50: −log10 of the molar value.
# Assays:
# Candida albicans [1] = assay: Antimicrobial activity against Candida albicans SC5314 after 24 hrs by serial dilution method; type: functional; settings: SC5314, 24 h
# How it was run: (§1)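 Broth serial dilution MIC in 96-well plates following NCCLS/CLSI methods. Compounds were dissolved in DMSO and serially diluted in growth medium, with incubation at 35 °C. […] C. parapsilosis 22019 served as the quality-control strain in each assay.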
# Candida albicans [2] = assay: Antimicrobial activity against Candida albicans Y0109 after 24 hrs by serial dilution method; type: functional; settings: Y0109, 24 h; how it was run: as §1
# Candida parapsilosis [3] = assay: Antimicrobial activity against Candida parapsilosis 22019 after 24 hrs by serial dilution method; type: functional; settings: Lodderomyces parapsilosis, 22019, 24 h; how it was run: as §1
# Cryptococcus neoformans [4] = assay: Antimicrobial activity against Cryptococcus neoformans 32609 after 72 hrs by serial dilution method; type: functional; settings: Cryptococcus neoformans, 32609, 72 h; how it was run: as §1
# Nakaseomyces glabratus [5] = assay: Antimicrobial activity against Candida glabrata 537 after 24 hrs by serial dilution method; type: functional; settings: Nakaseomyces glabratus, 537, 24 h; how it was run: as §1
# Aspergillus fumigatus = assay: Antimicrobial activity against Aspergillus fumigatus 7544 after 48 hrs by serial dilution method; type: functional; settings: Aspergillus fumigatus, 7544, 48 h; how it was run: as §1
# Candida albicans [6] = assay: Antimicrobial activity against fluconazole-resistant Candida albicans 100 after 24 hrs by serial dilution method; type: functional; settings: Candida albicans, 100, 24 h
# How it was run: (§2)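 Broth serial-dilution MIC in 96-well plates following NCCLS guidance. Compounds were dissolved in DMSO and serially diluted in growth medium. Clinical isolates came from a hospital collection. […] C. parapsilosis ATCC 22019 served as the quality-control strain in each assay.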
# Candida albicans [7] = assay: Antimicrobial activity against fluconazole-resistant Candida albicans 103 after 24 hrs by serial dilution method; type: functional; settings: Candida albicans, 103, 24 h; how it was run: as §2
# Candida albicans [8] = assay: Antimicrobial activity against fluconazole-resistant Candida albicans J18 after 24 hrs by serial dilution method; type: functional; settings: J18, 24 h; how it was run: as §2
# Candida albicans [9] = assay: Antimicrobial activity against fluconazole-resistant Candida albicans J28 after 24 hrs by serial dilution method; type: functional; settings: J28, 24 h; how it was run: as §2
# Candida albicans [10] = assay: Antimicrobial activity against fluconazole-resistant Candida albicans J38 after 24 hrs by serial dilution method; type: functional; settings: J38, 24 h; how it was run: as §2
# Candida parapsilosis [11] = assay: Ratio of voriconazole MIC to compound MIC for Candida parapsilosis 22019 after 24 hrs by serial dilution method; type: functional
# Cryptococcus neoformans [12] = assay: Ratio of voriconazole MIC to compound MIC for Cryptococcus neoformans 32609 after 72 hrs by serial dilution method; type: functional
# Nakaseomyces glabratus [13] = assay: Ratio of voriconazole MIC to compound MIC for Candida glabrata 537 after 24 hrs by serial dilution method; type: functional
# Candida parapsilosis [14] = assay: Ratio of ravuconazole MIC to compound MIC for Candida parapsilosis 22019 after 24 hrs by serial dilution method; type: functional
# Cryptococcus neoformans [15] = assay: Ratio of ravuconazole MIC to compound MIC for Cryptococcus neoformans 32609 after 72 hrs by serial dilution method; type: functional
# Nakaseomyces glabratus [16] = assay: Ratio of ravuconazole MIC to compound MIC for Candida glabrata 537 after 24 hrs by serial dilution method; type: functional
# Candida albicans [17] = assay: Ratio of fluconazole MIC to compound MIC for fluconazole-resistant Candida albicans 103 after 24 hrs by serial dilution method; type: functional
# Candida albicans [18] = assay: Ratio of fluconazole MIC to compound MIC for fluconazole-resistant Candida albicans 100 after 24 hrs by serial dilution method; type: functional
# Candida albicans [19] = assay: Ratio of fluconazole MIC to compound MIC for fluconazole-resistant Candida albicans J18 after 24 hrs by serial dilution method; type: functional
# Candida albicans [20] = assay: Antimicrobial activity against Candida albicans SC5314 infected in ICR mouse assessed as mean survival days at 1 mg/kg, po qd for 5 days starting 2 hrs post infection (reference value: 5.2 +/- 2.35 days starting 2 hrs post infection); type: functional
# [21] = target: Voltage-gated inwardly rectifying potassium channel KCNH2 (Homo sapiens, UniProt Q12809); assay: Inhibition of human ERG expressed in CHO cells by whole-cell patch clamp assay; type: cell-based
# Candida albicans [22] = assay: Antimicrobial activity against Candida albicans SC5314 infected in ICR mouse assessed as mean survival days at 0.32 mg/kg, po qd for 5 days starting 2 hrs post infection (reference value: 5.2 +/- 2.35 days starting 2 hrs post infection); type: functional
# [23] = Aqueous solubility of the compound in hydrochloric acid solution at pH 1.2; type: physicochemical
# How it was run: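 Excess solid was stirred for 3 h in pH 1.2 hydrochloric acid or pH 7.4 phosphate buffer, then filtered through 0.45 μm. Absorbance at the UV maximum was compared with a methanol standard, C′ = A′C/A, with values reported in mg/mL. Determined at 30 °C; mean ± SD, n = 3.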
# Candida albicans [24] = assay: Antimicrobial activity against Candida albicans SC5314 infected in ICR mouse assessed as mean survival days at 3.2 mg/kg, po qd for 5 days starting 2 hrs post infection (reference value: 5.2 +/- 2.35 days starting 2 hrs post infection); type: functional
# Candida albicans [25] = assay: Antimicrobial activity against Candida albicans SC5314 infected in ICR mouse assessed as mean survival days at 10 mg/kg, po qd for 5 days starting 2 hrs post infection (reference value: 5.2 +/- 2.35 days starting 2 hrs post infection); type: functional
# Candida albicans [26] = assay: Antimicrobial activity against fluconazole-resistant Candida albicans 103 infected in ICR mouse assessed as mean survival days at 0.32 mg/kg, po qd for 5 days starting 2 hrs post infection (reference value: 1.5 +/- 0.53 days); type: functional
# Candida albicans [27] = assay: Antimicrobial activity against fluconazole-resistant Candida albicans 103 infected in ICR mouse assessed as mean survival days at 1 mg/kg, po qd for 5 days starting 2 hrs post infection (reference value: 1.5 +/- 0.53 days); type: functional
# Candida albicans [28] = assay: Antimicrobial activity against fluconazole-resistant Candida albicans 103 infected in ICR mouse assessed as mean survival days at 3.2 mg/kg, po qd for 5 days starting 2 hrs post infection (reference value: 1.5 +/- 0.53 days); type: functional
# Candida albicans [29] = assay: Antimicrobial activity against fluconazole-resistant Candida albicans 103 infected in ICR mouse assessed as mean survival days at 10 mg/kg, po qd for 5 days starting 2 hrs post infection (reference value: 1.5 +/- 0.53 days); type: functional
# [30] = Cmax in Sprague-Dawley rat at 10 mg/kg, po; type: ADME, organism-based; set-up: dose 10 mg/kg, route oral; settings: in vivo
# How it was run: (§3)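 Male Sprague−Dawley rats (200−250 g), seven per group, dosed orally at 10 mg/kg or intravenously at 3 or 5 mg/kg in 5% DMSO + 5% Tween 80 in 90% saline. Serial retrobulbar blood samples were quantified by LC-MS. Parameters were derived from mean plasma concentrations by noncompartmental analysis. For the disulfate salt, values are based on the active free base measured.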
# [31] = Tmax in Sprague-Dawley rat at 10 mg/kg, po; type: ADME, organism-based; set-up: dose 10 mg/kg, route oral; settings: in vivo; how it was run: as §3
# [32] = Half life in Sprague-Dawley rat at 10 mg/kg, po; type: ADME, organism-based; set-up: dose 10 mg/kg, route oral; settings: in vivo; how it was run: as §3
# [33] = AUC (0 to infinity) in Sprague-Dawley rat at 10 mg/kg, po; type: ADME, organism-based; set-up: time infinity, dose 10 mg/kg, route oral; settings: plasma; how it was run: as §3
# [34] = Intrinsic clearance in Sprague-Dawley rat liver microsomes assessed per mg protein at 0.1 uM by LC/MS/MS analysis; type: ADME
# How it was run: (§4)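 Male Sprague−Dawley rat liver microsomes (0.33 mg/mL protein) in 0.1 M Tris-HCl pH 7.4 with 5 mM MgCl₂ and 1 mM NADPH. Compound at a final 0.1 μM (0.01% DMSO, 0.005% BSA), incubated at 37 °C. Samples taken at 0, 7, 17, 30 and 60 min were quenched in methanol, and parent compound was measured by LC/MS/MS. t1/2 and Clint were then calculated.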
# [35] = Oral bioavailability in Sprague-Dawley rat at 10 mg/kg; type: ADME, organism-based; settings: in vivo; how it was run: as §3
# [36] = Elimination half life in Sprague-Dawley rat liver microsomes at 0.1 uM by LC/MS/MS analysis; type: ADME; settings: read-out: beta t1/2; how it was run: as §4
# [37] = Half life in Sprague-Dawley rat at 3 mg/kg, iv; type: ADME, organism-based; set-up: dose 3 mg/kg, route intravenous; settings: in vivo; how it was run: as §3
# [38] = AUC (0 to infinity) in Sprague-Dawley rat at 3 mg/kg, iv; type: ADME, organism-based; set-up: time infinity, dose 3 mg/kg, route intravenous; settings: plasma; how it was run: as §3
# [39] = Clearance in Sprague-Dawley rat at 3 mg/kg, iv; type: ADME, organism-based; set-up: dose 3 mg/kg, route intravenous; settings: in vivo; how it was run: as §3
# Voltage-gated inwardly rectifying potassium channel KCNH2, sequence (Q12809 whole entry): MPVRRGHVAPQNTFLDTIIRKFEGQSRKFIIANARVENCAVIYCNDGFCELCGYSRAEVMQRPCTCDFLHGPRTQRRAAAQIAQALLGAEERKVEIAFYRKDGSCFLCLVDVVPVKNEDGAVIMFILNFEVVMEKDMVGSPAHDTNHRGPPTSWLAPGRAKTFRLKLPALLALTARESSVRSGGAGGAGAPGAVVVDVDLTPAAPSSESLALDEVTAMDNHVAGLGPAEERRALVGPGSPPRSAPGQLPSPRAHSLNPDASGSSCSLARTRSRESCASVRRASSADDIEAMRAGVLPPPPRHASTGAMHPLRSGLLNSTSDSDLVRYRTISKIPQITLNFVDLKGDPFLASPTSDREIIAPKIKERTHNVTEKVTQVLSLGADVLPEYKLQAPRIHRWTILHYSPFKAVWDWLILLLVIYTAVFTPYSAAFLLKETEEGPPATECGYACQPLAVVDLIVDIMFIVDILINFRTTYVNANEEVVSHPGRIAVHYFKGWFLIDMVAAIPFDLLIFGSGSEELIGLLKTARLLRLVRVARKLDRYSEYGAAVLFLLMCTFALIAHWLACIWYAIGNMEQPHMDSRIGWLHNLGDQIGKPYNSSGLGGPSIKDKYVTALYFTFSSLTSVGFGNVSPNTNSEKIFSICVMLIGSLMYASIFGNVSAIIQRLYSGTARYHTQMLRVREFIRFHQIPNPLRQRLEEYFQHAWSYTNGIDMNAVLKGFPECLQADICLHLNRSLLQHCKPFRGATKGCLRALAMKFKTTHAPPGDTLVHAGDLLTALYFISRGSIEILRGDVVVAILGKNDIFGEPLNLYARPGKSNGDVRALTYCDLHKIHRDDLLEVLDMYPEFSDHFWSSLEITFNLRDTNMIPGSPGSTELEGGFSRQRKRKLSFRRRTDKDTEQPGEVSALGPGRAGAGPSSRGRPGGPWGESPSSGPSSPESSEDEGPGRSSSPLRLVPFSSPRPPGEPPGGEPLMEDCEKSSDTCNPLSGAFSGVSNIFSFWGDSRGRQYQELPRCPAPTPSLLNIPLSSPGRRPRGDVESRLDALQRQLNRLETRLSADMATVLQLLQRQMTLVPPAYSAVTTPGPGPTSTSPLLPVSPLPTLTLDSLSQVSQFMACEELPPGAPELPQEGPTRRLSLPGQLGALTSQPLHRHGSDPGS
smiles,measurement,setting,value
C[C@@H](N1CCn2cc(-c3ccccc3)nc2C1)[C@](O)(Cn1cncn1)c1ccc(F)cc1F,MIC,Candida albicans [1],0.0625 µg/mL
same,MIC,Candida albicans [2],0.0625 µg/mL
same,MIC,Candida parapsilosis [3],0.0625 µg/mL
same,MIC,Cryptococcus neoformans [4],0.0312 µg/mL
same,MIC,Nakaseomyces glabratus [5],0.0312 µg/mL
same,MIC,Aspergillus fumigatus,16 µg/mL
same,MIC,Candida albicans [6],> 32 µg/mL
same,MIC,Candida albicans [7],> 32 µg/mL
same,MIC,Candida albicans [8],> 32 µg/mL
same,MIC,Candida albicans [9],0.5 µg/mL
same,MIC,Candida albicans [10],0.125 µg/mL
same,Ratio,Candida parapsilosis [11],2
same,Ratio,Cryptococcus neoformans [12],2
same,Ratio,Nakaseomyces glabratus [13],2
same,Ratio,Candida parapsilosis [14],2
same,Ratio,Cryptococcus neoformans [15],2
same,Ratio,Nakaseomyces glabratus [16],2
same,Ratio,Candida albicans [17],16
same,Ratio,Candida albicans [18],16
same,Ratio,Candida albicans [19],16
C[C@@H](N1CCn2nc(-c3ccc(C#N)nc3)nc2C1)[C@](O)(Cn1cncn1)c1ccc(F)cc1F,Survival,Candida albicans [20],12.3 days
same,MIC,Candida albicans [1],0.0156 µg/mL
same,MIC,Candida albicans [2],0.0156 µg/mL
same,MIC,Candida parapsilosis [3],0.0156 µg/mL
same,MIC,Cryptococcus neoformans [4],0.0078 µg/mL
same,MIC,Nakaseomyces glabratus [5],0.0078 µg/mL
same,MIC,Aspergillus fumigatus,1 µg/mL
same,MIC,Candida albicans [6],8 µg/mL
same,MIC,Candida albicans [7],> 16 µg/mL
same,MIC,Candida albicans [8],> 16 µg/mL
same,MIC,Candida albicans [9],0.0625 µg/mL
same,MIC,Candida albicans [10],≤ 0.0312 µg/mL
same,pIC50,[21],< 4.40
same,Survival,Candida albicans [22],8 days
same,solubility,[23],44 µg/mL
same,Survival,Candida albicans [24],14.1 days
same,Survival,Candida albicans [25],18.1 days
same,Survival,Candida albicans [26],1.7 days
same,Survival,Candida albicans [27],2 days
same,Survival,Candida albicans [28],3.6 days
same,Survival,Candida albicans [29],8.3 days
same,Cmax,[30],1420 ng/mL
same,Tmax,[31],1.75 h
same,half-life,[32],3.63 h
same,AUC(0-inf),[33],7910 ng·h/mL
same,microsomal CLint at 0.1 µM,[34],5 µL/min/mg
same,bioavailability,[35],105%
same,half-life at 0.1 µM,[36],7.17 h
same,half-life,[37],1.2 h
same,AUC(0-inf),[38],2240 ng·h/mL
same,clearance,[39],22.7 mL/min/kg
